Screening data deposited in PubChem by The Scripps Research Institute Molecular Screening Center.
proCasp3 act: activators of human procaspase-3 D3A mutant, primary screen, biochemical, absorbance, PC-3 D3A mutant, single concentration; 330,000 tested, 0.11% active; recombinant procaspase-3 D3A, Ac-DEVD-pNA absorbance 405 nm; Caspase-3 (Homo sapiens), P42574; activation, % at 8.5 µM;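 active = activation above the mean of all tested compounds plus 3 SD, cut at about 21% in these data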
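Assay system: Autoprocessing-dead procaspase-3 D3A mutant enzyme; also added: Ac-DEVD-pNA; doses: one concentration, 8.5 µM nominal, 0.8% DMSO; times: 1 h compound preincubation, 2 h substrate hydrolysis at 25 °C; technique: 405 nm absorbance of p-nitroaniline, reads at 0 and 120 min; measure: % activation between DMSO and enzyme-spiked controls; repeats: single replicate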
proCasp7 act: procaspase-7 activators, primary screen, counter-screen for procaspase-3 activator project, biochemical, absorbance, HTS, human; Caspase-7 (Homo sapiens), P55210; AID 463210, 2010; recombinant procaspase-7, Ac-DEVD-pNA absorbance 405 nm; D23A/D198A/D206A triple mutant, cannot self-cleave; scale: DMSO 0, 5 µM enzyme 100; 330,000 tested, 0.093% active; activation, % at 8.5 µM;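 active = percent activation above the screen-wide mean plus 3 SD, cut at about 25% in these data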
Target sequence (P55210 whole entry D23A/D198A/D206A): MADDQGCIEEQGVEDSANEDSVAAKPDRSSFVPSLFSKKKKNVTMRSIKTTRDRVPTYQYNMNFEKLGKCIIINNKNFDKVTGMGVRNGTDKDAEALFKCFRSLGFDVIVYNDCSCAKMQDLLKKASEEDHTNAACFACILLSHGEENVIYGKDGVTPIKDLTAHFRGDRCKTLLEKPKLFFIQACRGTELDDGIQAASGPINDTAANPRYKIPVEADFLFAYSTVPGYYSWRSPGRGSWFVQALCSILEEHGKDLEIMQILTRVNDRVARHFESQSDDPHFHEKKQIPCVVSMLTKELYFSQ
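Replicates: singlicate. Assay system: Procaspase-7 triple mutant (PC-7 D3A). Signal: 405 nm absorbance of p-nitroaniline. Times: 1 h preincubation, 2 h reaction. Buffer or medium: Zinc-free HEPES pH 7.4 with 300 mM NaCl, 0.01% Triton X-100. Also added: DEVD-pNA substrate. Benchmarks: DMSO wells as 0%, DMSO with 5 µM added PC-7 as 100%.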
PREPL inhibitor: PREPL enzyme inhibitors, primary screen, biochemical, fluorescence polarization | recombinant PREPL, fluorescence polarization activity-based probe | AID 2751, 2010 | Prolyl endopeptidase-like (Homo sapiens), Q4J6C6 | 320,000 tested, 0.68% active | inhibition, % at 5.96 µM
LYPLA2 counter: LYPLA2 inhibitors, primary screen, counter-screen for PME1 inhibitor project, biochemical, fluorescence polarization, FP-Rh probe ABPP; recombinant LYPLA2; inhibition, % at 5.9 µM; 320,000 tested, 0.38% active;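 active = inhibition above the screen-wide mean plus 3 SD, limit set per campaign, cut at about 26% in these data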
LYPLA1 counter: LYPLA1 inhibitors, primary screen, counter-screen for PME1 inhibitor project, biochemical, fluorescence polarization, FP-Rh probe ABPP; Acyl-protein thioesterase 1 (Homo sapiens), O75608; recombinant LYPLA1; inhibition, % at 5.9 µM; 320,000 tested, 0.16% active;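 active = inhibition above the mean of all tested compounds plus 3 SD, set per campaign, cut at about 14% in these data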;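 also: inhibitors block serine hydrolase probe labeling of LYPLA1 so polarization falls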
Target sequence (O75608 whole entry, looked up): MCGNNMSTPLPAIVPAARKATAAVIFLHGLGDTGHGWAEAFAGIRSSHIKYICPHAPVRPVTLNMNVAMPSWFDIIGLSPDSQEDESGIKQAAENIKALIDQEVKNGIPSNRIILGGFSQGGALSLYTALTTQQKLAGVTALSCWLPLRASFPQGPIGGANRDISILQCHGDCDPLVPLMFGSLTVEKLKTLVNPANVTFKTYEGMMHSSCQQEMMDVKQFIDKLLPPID
PREPL confirm: human PREPL enzyme inhibitors, confirmation, biochemical, fluorescence polarization; shares compounds with PREPL inhibitor; AID 2803, 2010; 2,000 tested, 67% active; inhibition, % at 5.96 µM; recombinant PREPL, fluorescence polarization activity probe
Hits are given with their value; i = inactive; nt = no result given. Compounds with a hit are over-represented: about 1.1% of the library has one in this group of screens. Rule as the data show it, unless noted: active = inhibition above about 43%; inactive = the rest.

SMILES	proCasp3 act	proCasp7 act	PREPL inhibitor	LYPLA2 counter	LYPLA1 counter	PREPL confirm
CC(C)CN(CCNC(=O)CN1N=C(c2ccc(Cl)cc2)CCC1=O)CC(C)C	i	i	49	i	i	i
CCN(CC)CCCN1C=C2C(=O)C(C)(OC(=O)CCc3ccccc3)C(=O)C=C2C=C1c1ccc(C#N)cc1 (stereo not drawn)	i	i	43.1	i	i	i
Cc1ccc(N=Cc2sc(O)c3ccccc23)cc1	i	i	50	i	i	54
Cc1c(/C=N/Nc2nc3ccccc3[nH]2)c2ccccc2n1C	i	i	45	i	i	i
CCN(C(=O)CCN1C(=O)S/C(=C\c2ccccc2)C1=O)C1CCS(=O)(=O)C1 (stereo not drawn)	i	i	45	i	i	i
CC1(C)CC(=O)C=C(NNC(=O)OC(C)(C)C)C1	i	i	i	i	i	nt
CN(C)c1ccc(C(CNS(=O)(=O)c2ccc(F)cc2)c2c[nH]c3ccccc23)cc1 (stereo not drawn)	i	i	i	i	i	nt
O=C1C(NS(=O)(=O)c2ccccc2)=C(N2CCN(c3ccc(F)cc3)CC2)C(=O)c2ccccc21	i	i	59	i	i	61
COc1cccc(OCCn2cc(/C=N/NC(=O)c3ccncc3)c3ccccc32)c1	i	i	50.2	i	i	i
COCCNC(=O)/C(C#N)=C/c1c(N2CCN(c3ccccc3)CC2)nc2c(C)cccn2c1=O	i	i	i	i	i	nt
COc1ccc(-c2cc(C(=O)N3CCN(S(=O)(=O)c4ccc(C)cc4)CC3)[nH]n2)cc1	i	i	i	i	i	nt
O=S(=O)(c1ccc(Cl)cc1)N1CCN(C(=S)NCC2CCCO2)CC1 (stereo not drawn)	i	i	i	i	i	nt
COc1cc(/C=C2\SC(=O)N(CC(=O)Nc3ccc(C)cc3)C2=O)cc(Cl)c1OCC(=O)O	i	i	i	i	i	nt
CC1=Nc2cccc3cccc(c23)N1	i	i	45	i	i	i
CC(=O)c1c(C)[nH]c(C(=O)OCc2csc(CC(=O)Nc3ccccc3C)n2)c1C	i	i	i	nt	nt	nt
O=C(NC1(Cc2ccccc2)CCN(CCCc2ccccc2)C1=O)c1ccccc1 (stereo not drawn)	i	i	i	i	i	nt
C#CCOCCOCCOCCNc1nc(N2CCN(C(=O)[C@H](Cc3cc4ccccc4[nH]3)n3cc([C@@H](N)CC(C)C)nn3)CC2)nc(N2CCN(C(=O)[C@H](Cc3cc4ccccc4[nH]3)n3cc([C@@H](N)CC(C)C)nn3)CC2)n1	i	i	69.0	i	i	55.7
Nc1ccc(C(=O)N/N=C\c2ccc(OC(=O)c3ccccc3Cl)cc2)cc1	i	i	i	i	i	nt
c1ccc(-c2nc(N3CCCCCC3)c3ccccc3n2)nc1	i	i	68	i	i	65
COCCNC(=O)c1ccccc1NC(=O)c1cccc([N+](=O)[O-])c1C	i	i	i	i	i	nt
CCOCCCN(C(=O)c1snc(C(N)=O)c1N)C(C(=O)NC1CCCC1)c1ccc(O)cc1 (stereo not drawn)	i	i	i	i	i	nt
COc1ccc(NCc2nnc(SCc3ccc(Cl)cc3)n2-c2ccccc2)cc1	i	i	52	i	i	49
CCOC(=O)c1cnc(-n2nc(C)cc2C)nc1NCCc1ccccc1	i	i	58	i	i	54
O=C(Nc1ccccn1)c1ccc(-c2ccccc2)cc1	i	i	i	i	i	nt
c1ccc2c(c1)nc(Nc1ccc3c(c1)OCO3)c1nnnn12	i	i	47	i	i	45
SMILES	proCasp3 act	proCasp7 act	PREPL inhibitor	LYPLA2 counter	LYPLA1 counter	PREPL confirm
Cc1ccc(NC(=O)CN2C(=O)S/C(=C\c3ccc(-c4cccc(C(=O)O)c4C)o3)C2=O)cc1	i	i	i	i	i	nt
COc1ccccc1CC1CC(=O)N(c2cccc(Cl)c2C)C1=O (stereo not drawn)	i	i	i	i	i	nt
O=C(NCc1ccccc1)C(c1ccccn1)N(C(=O)c1csnn1)c1ccccc1F (stereo not drawn)	i	i	i	i	i	nt
COc1cc(C2CC(=O)Oc3c(C(CCN4CCCC(C)C4)c4ccc(N(C)C)cc4)c(OC)cc(OC)c32)cc(OC)c1OC (stereo not drawn)	i	i	46.3	i	i	52.0
C=CCN1C=C2C(=O)C(C)(OC(=O)CCC(=O)OC)C(=O)C(Br)=C2C=C1c1ccc(OC)cc1 (stereo not drawn)	i	i	73.6	i	i	57.8
COc1ccc2c(C=Nc3c(C)n(C)n(-c4ccccc4)c3=O)c(O)n(Cc3ccco3)c(=O)c2c1	i	i	55.6	i	i	i
O=[N+]([O-])c1cc(Cl)cc(/C=N/NC(=S)Nc2ccc(S(=O)(=O)N3CCOCC3)cc2)c1O	i	i	46	i	i	i
Cc1cccc(C(=O)O/N=C(/c2ccccc2)c2ccncc2)c1	i	i	i	i	i	nt
O=C(O)/C=C\C(=O)Nc1ccc(N2CCN(c3ccc(Cl)cc3)CC2)cc1	i	i	48.3	i	i	i
COCCN(C/C=C/c1ccccc1)C/C=C/c1ccccc1	i	i	i	i	i	nt
Cc1cc(Cl)ccc1C(=O)C1CCCN(C(=O)c2cccc(N3CCCC3=O)c2)C1 (stereo not drawn)	i	i	i	i	i	nt
O=C(O)/C=C\C(=O)Nc1ccc(N2CCN(c3ccc(F)cc3)CC2)cc1	i	i	51.1	i	i	i
COc1ccc(C)cc1Nc1n[n+](-c2ccccc2)c(-c2ccc(N(C)C)cc2)s1	i	i	61.0	i	i	68.9
COC(=O)c1ccccc1S(=O)(=O)NNC(=O)Nc1ccccc1	i	i	i	i	i	nt
CCn1c(SCC(=O)N(C)Cc2ccc(OC)c(F)c2)nc2cc(S(N)(=O)=O)ccc21	i	i	i	i	i	nt
COc1ccc(CN2C=C3C(=O)C(C)(OC(=O)CCc4ccccc4)C(=O)C=C3C=C2c2ccc(C#N)cc2)cc1 (stereo not drawn)	i	i	i	i	i	nt
CN(C)c1ccc(NC(=O)Cn2cc3c(n2)CCCC3)cc1	i	i	69.2	i	i	68.9
O=C(C1CCCN(S(=O)(=O)c2cccc3nonc23)C1)N1CCN(c2ccccc2Cl)CC1 (stereo not drawn)	i	i	47	i	i	i
COCCNC(=O)/C(C#N)=C/c1c(N2CCN(c3ccc(OC)cc3)CC2)nc2c(C)cccn2c1=O	i	i	54	i	i	49
